Screening data (PubChem BioAssay)
S1P4 antag: blocks the human S1P4 receptor; O95977; S1P4-expressing cells, antagonist mode, reporter read-out; inhibition, % at 4.98 µM; actives 0.26% (n = 220,000); AID 1510; in the data active means inhibition above about 29%;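 further: 0% = wells stimulated with agonist and 100% = vehicle wells without agonist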
S1P4 agonist: agonists of human S1P4 receptor; S1P4-expressing cell line, agonist reporter assay; activation, % at 4.98 µM; actives 0.35% (n = 220,000); in the data active means activation above about 11%;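 further: 0% = DMSO vehicle and 100% = reference agonist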
Hsp70 activator: transcriptional activators of Hsp70 | actives 0.04% (n = 200,000) | HeLa Hsp70 promoter luciferase reporter, luminescence; scaled: vehicle 0, proteasome-inhibitor control 100% | AID 1203 | activation, % at 10 µM;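 active means activation above the mean across all tested compounds plus 3 SD, cutoff set per campaign, cut at about 5.5% in these data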;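 further: 100% = MG132 at 30 µM as the positive control and 0% = DMSO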
S1P3 antag: blocks the human S1P3 receptor | Q99500 | CHO S1P3 NFAT-BLA reporter, FRET fluorescence, antagonist mode | inhibition, % at 4.98 µM | actives 0.27% (n = 170,000) | AID 485;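 active means inhibition above the plate cutoff, the mean inhibition of test wells on that plate plus 3 SD, cut at about 28% in these data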;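 further: cells challenged with S1P at its EC80 of 0.8 µM; blue over green emission ratio from cleaved BLA substrate after 4 h stimulation; 0% = S1P-stimulated wells and 100% = unstimulated DMSO-only wells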
Dynein cargo inh: dynein cargo transport inhibition. 3617.4 mouse cells, GR-EGFP nuclear translocation imaging; test concentration mostly 20 µM; stimulated with dexamethasone, 1 µM; hits give low values. z-score, hits read low. actives 0.47% (n = 220,000). AID 1381;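 active means plate z-score of nuclear minus cytoplasmic receptor signal below a set negative limit, without overly bright fluorescence or cell loss, cut at about -3.5 in these data, passing the limit was not always enough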;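 further: z-score of nuclear minus cytoplasmic ring GR-EGFP intensity difference per well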
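medium = tetracycline-free induction medium containing charcoal-stripped FBS | also added = 1.0 µM final dexamethasone stimulus | schedule = 48 h induction, 1 h compound, 30 min dex at 37 °C | technique = fixed, Hoechst-stained cells imaged at 10x for EGFP | measure = GR-EGFP nuclear translocation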
Mdm2 ligase inh: blocks human Mdm2 ubiquitin ligase activity; cell-based MDM2 ubiquitination luciferase reporter, 2 h; 0 = plate control, 100 = twice control, blank-subtracted; Q00987; actives 0.11% (n = 210,000); signal enhancement, % at 5 µM; AID 1230;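 active means signal enhancement of 30% or more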;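 further: luminescence tracks abundance of the self-degrading MDM2-luciferase fusion protein; higher signal means inhibition of MDM2 E3 ligase activity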
Target sequence (Q00987 whole entry, looked up, the tested form may be a part): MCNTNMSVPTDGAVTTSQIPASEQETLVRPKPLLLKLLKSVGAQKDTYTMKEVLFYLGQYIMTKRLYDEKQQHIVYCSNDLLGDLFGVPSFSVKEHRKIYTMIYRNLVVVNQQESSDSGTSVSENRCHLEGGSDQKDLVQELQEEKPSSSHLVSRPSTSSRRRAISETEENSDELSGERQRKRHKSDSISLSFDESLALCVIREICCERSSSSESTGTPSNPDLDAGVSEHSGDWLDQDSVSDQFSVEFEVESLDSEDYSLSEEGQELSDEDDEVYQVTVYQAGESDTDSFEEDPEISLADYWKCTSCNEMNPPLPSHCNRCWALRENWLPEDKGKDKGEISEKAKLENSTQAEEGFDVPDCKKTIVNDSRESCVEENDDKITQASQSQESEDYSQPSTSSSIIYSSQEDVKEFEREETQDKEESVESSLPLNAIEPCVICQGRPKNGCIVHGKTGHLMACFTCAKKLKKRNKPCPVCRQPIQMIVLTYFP
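Material: stable MDM2–luciferase fusion reporter cells / Quantity: 2000 cells/well / Dosing: single 5 µM compound dose, 0.2% final DMSO / Buffer or medium: DMEM / Schedule: 4 h cell settling then 2 h compound exposure, 37 °C / Detection: luminescence with SteadyLite reagent, 15 min at room temperature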
Dynein confirm: dynein cargo transport inhibition, confirmation | shares compounds with Dynein cargo inh | 3617.4 GR-EGFP nuclear translocation imaging, dexamethasone-induced | calls only at 20 µM | actives 69% (n = 1,000) | AID 463116;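 active means inhibition of receptor movement into the nucleus at or above a set limit in both runs, with normal cell brightness and cell count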;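 further: dexamethasone at 1 µM final in well for 30 min; nuclear minus cytoplasmic GR-EGFP mean intensity difference in channel 2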
An asterisk follows results filed as active; i = inactive; / = not tested or not shown; + = active, no number. Rows were chosen to be rich in hits. Some 1.3% of all compounds tested hit in one or more screens of this group.

SMILES	S1P4 antag	S1P4 agonist	Hsp70 activator	S1P3 antag	Dynein cargo inh	Mdm2 ligase inh	Dynein confirm
O=C(/C=C/c1ccccc1)c1ccccc1	-7.5	3.4	0.0	2.2	-0.828	/	/
Cn1c(=O)c(NC2CCCCC2)c2c3c(cccc31)C(=O)c1ccccc1-2	-8.3	1.5	-0.4	2.5	-6.06	2.3	/
O=C(Cc1ccccc1)Nc1cccc(N2C(=O)C=CC2=O)c1	-12.3	1.5	0.0	-5.8	-4.71*	2.9	+
CC(C)c1onc(C(=O)N2CCOCC2)c1[N+](=O)[O-]	-6.7	-0.5	-0.2	-3.7	1.74	/	/
Cc1cc(C)nc(-n2ncc3c2CC(C)CC3=O)n1 (stereo not given)	8.2	2.8	/	11.4	2.03	-49.9	/
COc1ccc(C(=O)NCc2nnc(SCC(=O)N3CCC(C)CC3)o2)cc1	-1.1	-0.4	0.0	-12.8	0.0855	-8.9	/
Cc1ccc(NC(=O)c2cc(N3C(=O)C=CC3=O)ccc2N2CCOCC2)cc1	-15.1	2.8	0.1	-29.9	-4.87*	7.3	+
O=C(COc1ccc(Br)cc1)N1CCC(c2ccccc2)C1 (stereo not given)	-7.8	0.3	-0.1	/	0.492	-6.3	/
O=C(Oc1ccccc1)c1cccc(COC(=O)c2cnccn2)c1	-3.5	-0.8	-0.6	-20.9	-4.13	-12.9	i
CC(Nc1nc(N2CCNCC2)nc2ccccc12)c1ccccc1 (stereo not given)	18.3	-1.4	0.5	-14.2	0.0379	-49.5	/
Cn1c(=O)oc2cc(S(=O)(=O)Nc3ccc4c(c3)OCCO4)ccc21	0.8	-1.2	0.0	-5.8	-4.32	-10.2	i
N#C/C(=C/c1ccc(N2CCCCCC2)o1)c1ccc(F)cc1	0.1	0.8	2.3	26.9	-3.81	-58.0	i
O=C(Nc1nc2ccccc2n1CCN1CCCC1)c1ccc(Cl)cc1	-1.2	-0.8	0.1	-9.1	0.274	-14.7	/
COC(=O)NCC(c1ccco1)N1CCN(c2ccc(OC)cc2)CC1 (stereo not given)	2.2	-0.1	-0.4	-13.9	0.333	-7.2	/
CCCNC(=O)c1nnsc1S(=O)c1ccc(Cl)cc1 (stereo not given)	76.7*	-1.4	0.2	-3.5	-4.76*	-20.6	+
CCN1C/C(=C/c2cccc([N+](=O)[O-])c2)C(=O)/C(=C/c2cccc([N+](=O)[O-])c2)C1	-15.1	1.4	-0.1	6.2	-3.98*	14.2	+
O=C(Oc1ccccc1C(=O)Nc1ccccc1)c1ccc(Br)c([N+](=O)[O-])c1	-9.9	1.1	0.2	-2.7	-3.86*	1.4	i
N#C/C(=C/c1ccc(N2CCCCC2)o1)C(=O)Nc1ccc2ccccc2c1	2.8	1.8	-0.5	-5.0	-3.98*	-6.4	+
COc1ccc(CN2CCNC(=O)C2CC(=O)N2CCCCO2)cc1OC (stereo not given)	3.2	1.3	-0.1	4.0	0.326	-0.4	/
O=C(/C=C/c1ccccc1)/C=C/c1ccccc1	8.0	0.6	0.1	1.9	-7.02*	4.5	+
O=c1ccn([C@@H]2O[C@H](CO)[C@@H](O)[C@H]2O)c(=O)[nH]1	-4.0	1.6	0.0	-11.8	-0.992	/	/
O=c1[nH]c(SCc2ccc(Cl)cc2)nc2[nH]ncc12	-9.5	0.6	-0.3	-14.9	-0.719	-5.7	/
COC(=O)c1ccc(-n2ccnc2)cc1	-3.1	1.6	-0.2	6.3	-0.414	-12.6	/
COCCCNC(=O)CCn1c(=O)c2ccccc2n(Cc2cccc([N+](=O)[O-])c2)c1=O	-13.3	-0.1	0.1	-8.7	-0.354	13.3	/
CN(C)c1ccc(/C=C/C(=O)c2cccc(Br)c2)cc1	19.2	1.7	0.4	/	-13	-30.5	+
SMILES	S1P4 antag	S1P4 agonist	Hsp70 activator	S1P3 antag	Dynein cargo inh	Mdm2 ligase inh	Dynein confirm
CCC(=O)Nc1cccc(C(=O)/C=C/c2ccc(F)cc2)c1	25.3	-0.5	0.8	-11.2	-4.79*	-12.8	+
Cn1c(=O)c(NCCO)c2c3c(cccc31)C(=O)c1ccccc1-2	-11.3	1.6	-0.3	/	-6.95*	0.8	+
COC(=O)c1cc(=O)n2c(sc3ccccc32)c1C#N	6.7	0.7	/	-18.1	-0.017	-1.4	/
CNC(=O)c1nnsc1S(=O)c1ccc(Cl)cc1 (stereo not given)	13.8	-1.5	-0.1	-17.5	-4.99*	-23.1	+
CCOC(=O)C(=Cc1ccc(F)cc1)C(=O)OCC	18.6	-1.4	0.1	/	-5.21*	-11.5	+
N#C/C(=C/c1ccc(N2CCCCC2)o1)C(=O)Nc1ccc(Cl)cc1	-7.7	-3.3	0.4	/	-10.5	-7.8	i
Cc1ccccc1N1C(=O)CC(Sc2nnc(-c3ccccc3)o2)C1=O (stereo not given)	4.7	-0.2	-0.3	/	-7.27*	24.7	+
CCN(CC(=O)NCCC1=CCCCC1)S(=O)(=O)c1ccccc1	-5.7	2.4	/	0.1	1.09	-5.9	/
COc1ccc(C(=O)/C=C/C(=O)N(CC(=O)NC2CCCCC2)Cc2ccc(F)cc2)c(O)c1	1.8	0.6	-0.4	-1.4	-4.54*	10.9	+
COc1ccc(/C=C\c2nc(=O)c3ccccc3o2)cc1	11.2	1.6	0.0	-11.8	-3.59*	-13.4	+
O=C(CN(c1ccc(Br)cc1)S(=O)(=O)c1ccc(Cl)c([N+](=O)[O-])c1)NCCc1ccccc1	-13.5	-0.1	-0.3	-0.2	0.0285	/	/
Cc1ccc(N(C(=O)CCl)C(C(=O)NC2CCCCC2)c2cccnc2)cc1C (stereo not given)	1.7	1.8	-0.2	-10.1	-4.06*	-6.2	+
Cc1ccc2ncnc(Oc3ncccc3NC(=O)C(C)(C)C)c2c1	-8.8	0.3	/	-3.6	0.649	-22.3	/
Cc1nn(C2CCS(=O)(=O)C2)c(Cl)c1/C=C/C(=O)OCC(=O)Nc1ccc2c(c1)OCO2 (stereo not given)	-10.9	0.7	-0.1	4.8	-0.875	-3.1	/
Cc1cc(C2=CC(C)(c3cc(C)oc3C)Nc3nc(C(F)(F)F)nn32)c(C)o1 (stereo not given)	-1.7	-0.1	0.3	7.3	-6.1*	-5.7	+
CCc1nc2ccc(C(=O)NCc3ccco3)cc2nc1CC	1.4	-1.2	0.7	4.3	0.44	-2.2	/
CCOC(=O)C1CCN(c2c(NCCC(C)C)c(=O)c2=O)CC1	6.1	-0.7	/	17.4	0.88	-8.9	/
COc1ccc(C(=O)Nc2ccc3c(c2)C(=O)c2ccccc2C3=O)cc1OC	-22.9	0.4	-0.2	-2.4	0.63	-16.9	/
O=C(CCC(=O)Nc1ccc(Cl)cc1Cl)N/N=C/c1ccc([N+](=O)[O-])o1	6.6	-1.6	0.0	-11.3	-5.2*	6.7	+
C/C(=N/NC(=O)c1ccc(C)nc1)c1ccc2c(c1)CCCC2	-24.2	-0.5	-0.3	8.4	1.19	-2.5	/
O=C(CSc1nc2ncc(Cl)cc2[nH]1)c1ccc2c(c1)OCO2	15.5	-1.4	/	-7.7	-0.271	-2.3	/
